{"source": "ChEMBL document CHEMBL1122668", "about": "“Synthesis, conformational analysis, and antiarrhythmic properties of 7-benzyl-3-thia-7-azabicyclo[3.3.1]nonan-9-one, 7-benzyl-3-thia-7-azabicyclo[3.3.1]nonane hydroperchlorate, and 7-benzyl-9-phenyl-3-thia-7-azabicyclo[3.3.1]nonan-9-ol hydroperchlorate and derivatives: single-crystal X-ray …” (1984)", "key": {"Canis familiaris [1]": {"species_on_record": "Canis familiaris", "experiment": "Increase in mean blood pressure on Ventricular Tachycardia (VT); (SL-Slight)", "type": "functional, Canis lupus familiaris", "procedure,_shortened": "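Pentobarbital-anesthetized dogs with infarction, given the drug intravenously. Mean arterial blood pressure was monitored continuously during ventricular tachycardia induced by three paced ventricular beats.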"}, "Canis familiaris [2]": {"species_on_record": "Canis familiaris", "experiment": "Compound was evaluated for abolition of ventricular tachycardia (Number/total); + = slight degree", "type": "functional, organism-based", "details": "Canis lupus familiaris; Cardiac ventricle"}, "Canis familiaris [3]": {"species_on_record": "Canis familiaris", "experiment": "Effect of compound on myocardial conduction abnormal; No change.", "type": "functional, organism-based", "details": "Canis lupus familiaris; Myocardium"}, "Canis familiaris [4]": {"species_on_record": "Canis familiaris", "experiment": "Effect of compound on myocardial conduction normal (A-V, I-V); No change.", "type": "functional, organism-based", "details": "Canis lupus familiaris; Myocardium"}, "Canis familiaris [5]": {"species_on_record": "Canis familiaris", "experiment": "Effect of compound on myocardial conduction abnormal; ++ = moderate decrease", "type": "functional, organism-based", "details": "Canis lupus familiaris; Myocardium"}, "Canis familiaris [6]": {"species_on_record": "Canis familiaris", "experiment": "Compound was evaluated for abolition of ventricular tachycardia (Number/total);+ = slight degree", "type": "functional, organism-based", "details": "Canis lupus familiaris; Cardiac ventricle", "procedure,_shortened": "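Dogs with 24-h myocardial infarction, anesthetized with 30 mg/kg iv sodium pentobarbital and given a left thoracotomy. Sustained ventricular tachycardia induced by three paced ventricular beats at 240–390/min. Compound given iv as a bolus in 50% ethanol. Pacing induction attempts repeated after dosing, up to 420/min. Abolition scored as number of dogs/total, with mean arterial pressure monitored.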"}, "Canis familiaris [7]": {"species_on_record": "Canis familiaris", "experiment": "Effect of compound on myocardial conduction abnormal; +++ = marked decrease", "type": "functional, organism-based", "details": "Canis lupus familiaris; Myocardium", "procedure,_shortened": "(§1)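 Pentobarbital-anesthetized dogs (30 mg/kg iv) with 24-h myocardial infarction, heart exposed by left thoracotomy. Recordings: lead II ECG, His bundle electrogram, and endocardial and epicardial electrodes over the infarct (abnormal tissue) plus a noninfarcted posterior epicardial reference (normal tissue). Atrial pacing from 180/min up to second-degree A-V block, before and after iv drug. Read-outs: intra-atrial, A-V nodal, His-Purkinje and ventricular conduction.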"}, "Canis familiaris [8]": {"species_on_record": "Canis familiaris", "experiment": "Effect of compound on myocardial conduction normal (A-V, I-V); […]", "type": "functional, organism-based", "details": "Canis lupus familiaris; Myocardium", "procedure,_shortened": "as §1"}, "Canis familiaris [9]": {"species_on_record": "Canis familiaris", "experiment": "Effect of compound on rate of induced ventricular tachycardia (VT) in dog", "type": "functional, Canis lupus familiaris, Cardiac ventricle", "procedure,_shortened": "(§2)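 Dogs with 24-h myocardial infarction under iv sodium pentobarbital (30 mg/kg), six per agent. Drug given as an iv bolus in 50% ethanol at 3 and 6 mg/kg; the reference agent was given iv at 2, 4 and 6 mg/kg. Sustained VT was induced by three paced ventricular beats at 240–390/min, with pacing retried up to 420/min after dosing. Read-outs were VT rate, abolition count and continuous mean arterial pressure.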"}, "Canis familiaris [10]": {"species_on_record": "Canis familiaris", "experiment": "Compound was tested for mean blood pressure on induced Ventricular Tachycardia (VT)", "type": "functional, Canis lupus familiaris", "procedure,_shortened": "as §2"}, "[11]": {"experiment": "Compound was evaluated for abolition of ventricular tachycardia (Number/total); 0/6.", "type": "functional, tissue-based", "details": "Cardiac ventricle"}}, "note": "The source made the active and inactive calls. The rule behind the calls is not given here."}
{"compound": "O=C1C2CSCC1CN(Cc1ccccc1)C2.[O-][Cl+3]([O-])([O-])O", "values": [{"measurement": "Mean blood pressure", "setting": "Canis familiaris [1]", "result": 15, "unit": "%"}]}
{"compound": "O=C1C2CSCC1CN(Cc1ccccc1)C2", "note": "[listing 1 of 2 here]", "values": [{"measurement": "Abolition", "setting": "Canis familiaris [2]", "result": "slight degree"}, {"measurement": "Change in myocardial conduction", "setting": "Canis familiaris [3]", "result": "inactive"}, {"measurement": "Change in myocardial conduction", "setting": "Canis familiaris [4]", "result": "inactive"}, {"measurement": "Effect", "setting": "Canis familiaris [5]", "result": "moderate decrease"}]}
{"compound": "OC1(c2ccccc2)C2CSCC1CN(Cc1ccccc1)C2.[O-][Cl+3]([O-])([O-])O", "note": "(stereo not given)", "values": [{"measurement": "Abolition", "setting": "Canis familiaris [6]", "result": "slight degree"}, {"measurement": "Mean blood pressure", "setting": "Canis familiaris [1]", "result": "< 10", "unit": "%"}, {"measurement": "Effect", "setting": "Canis familiaris [7]", "result": "marked decrease"}, {"measurement": "Effect", "setting": "Canis familiaris [8]", "result": "marked decrease"}]}
{"compound": "[O-][Cl+3]([O-])([O-])O.c1ccc(CN2CC3CSCC(C3)C2)cc1", "values": [{"measurement": "Rate", "setting": "Canis familiaris [9]", "result": 250}, {"measurement": "Mean blood pressure", "setting": "Canis familiaris [10]", "result": 112, "unit": "mmHg"}]}
{"compound": "O=C1C2CSCC1CN(Cc1ccccc1)C2", "note": "[listing 2 of 2 here]", "values": [{"measurement": "Mean blood pressure", "setting": "Canis familiaris [1]", "result": "< 10", "unit": "%"}]}
{"compound": "CCN(CC)CC(=O)Nc1c(C)cccc1C", "note": "[LIDOCAINE]", "values": [{"measurement": "Rate", "setting": "Canis familiaris [9]", "result": 315}, {"measurement": "Mean blood pressure", "setting": "Canis familiaris [10]", "result": 95, "unit": "mmHg"}, {"measurement": "Ratio", "setting": "[11]", "result": "inactive"}]}
